# Biological target: GABA-A receptor; alpha-6/beta-3/gamma-2 (Homo sapiens, UniProt P18507+P28472+Q16445)
# Assay: Binding affinity for human recombinant gamma-aminobutyric-acid (GABA) A receptor alpha-6-beta-3-gamma-2
# Type: protein-complex assay
# Procedure, shortened: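 Ltk⁻ cells expressing human α6β3γ2 were harvested by scraping into PBS, centrifuged at 3000g and resuspended in 10 mM KH₂PO₄/100 mM KCl (pH 7.4). Incubation was 1 h at 4 °C with filter harvest and scintillation counting.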
# Sequence of GABA-A receptor; alpha-6/beta-3/gamma-2 (Q16445 whole entry, one chain of several): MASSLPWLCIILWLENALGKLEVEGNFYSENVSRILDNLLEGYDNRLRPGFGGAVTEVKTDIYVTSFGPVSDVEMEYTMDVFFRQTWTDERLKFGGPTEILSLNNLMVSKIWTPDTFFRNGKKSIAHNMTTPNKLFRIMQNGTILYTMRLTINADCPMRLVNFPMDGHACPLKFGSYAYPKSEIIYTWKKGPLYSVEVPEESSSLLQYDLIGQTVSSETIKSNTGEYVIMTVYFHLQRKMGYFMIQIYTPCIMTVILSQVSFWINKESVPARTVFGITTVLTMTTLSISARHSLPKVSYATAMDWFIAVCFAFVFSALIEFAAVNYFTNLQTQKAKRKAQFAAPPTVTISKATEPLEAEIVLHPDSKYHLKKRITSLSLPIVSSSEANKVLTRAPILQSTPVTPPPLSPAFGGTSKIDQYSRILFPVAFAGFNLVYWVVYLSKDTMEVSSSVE
row,SMILES,Ki [nM]
1,CCCOc1ccc2[nH]c3cnc(OCCC)c(COC)c3c2c1,> 1000
2,COCc1c(C(=O)OC(C)C)ncc2[nH]c3ccc(OCc4ccccc4)cc3c12 [ABECARNIL],> 1000
3,CN1C(=O)CN=C(c2ccccc2)c2cc(Cl)ccc21 [DIAZEPAM],> 3000

# Test system: not listed separately
# Assay: Selectivity ratio of alpha1 beta-3 gamma2 GABA A / BzR and alpha5 beta-3 gamma2 GABA A / BzR
row,SMILES,Ratio
1,CCOC(=O)c1ncn2c1CN(C)C(=O)c1cc(OCC)ccc1-2,12.4
2,CCOC(=O)c1ncn2c1[C@@H]1CCN1C(=O)c1cc(C#C[Si](C)(C)C)ccc1-2,32
3,C#Cc1ccc2c(c1)C(=O)N(C)Cc1c(C(=O)OCC)ncn1-2,58
4,CCc1ncn2c1CN(C)C(=O)c1cc(Cl)ccc1-2,2.2
5,C#Cc1ccc2c(c1)C(=O)N1CCC[C@H]1c1c(-c3nc(C(C)C)no3)ncn1-2,15
6,CCOC(=O)c1ncn2c1CN(C)C(=O)c1cc(Br)ccc1-2,3.7
7,CN1Cc2c(C(=O)OC(C)(C)C)ncn2-c2ccc(I)cc2C1=O,25.5
8,CCc1ccc2c(c1)C(=O)N(C)Cc1c(C(=O)OC(C)(C)C)ncn1-2,8.6
9,CN1Cc2c(CCl)ncn2-c2ccc(Cl)cc2C1=O,> 10.5
10,CC#Cc1ccc2c(c1)C(=O)N(C)Cc1c(C(=O)OCC)ncn1-2,6
11,CCOC(=O)c1ncn2c1CN(C)C(=O)c1cc(CC)ccc1-2,13.6
12,CCOC(=O)c1ncn2c1CN(C)C(=O)c1cc(Cl)ccc1-2,8
13,CN1Cc2c(C(=O)OC(C)(C)C)ncn2-c2ccc(Br)cc2C1=O,24.3
14,CC(C)N(Cc1ncn2c1CN(C)C(=O)c1cc(Cl)ccc1-2)C(C)C,3.2
15,CCCCCc1ncn2c1CN(C)C(=O)c1cc(Cl)ccc1-2,5.6
16,CCOC(=O)c1ncn2c1[C@@H]1CCN1C(=O)c1cc(Br)ccc1-2,56
17,CCOC(=O)c1ncn2c1[C@@H]1CCCN1C(=O)c1cc(Br)ccc1-2,49
18,C#Cc1ccc2c(c1)C(=O)N1CCC[C@@H]1c1c(C(=O)OCC)ncn1-2,39
19,COCc1ncn2c1CN(C)C(=O)c1cc(Cl)ccc1-2,> 7.7

row,SMILES,Ratio
1,CCOC(=O)c1ncn2c1CN(C)C(=O)c1cc(C#N)ccc1-2,1.7
2,CCCCC(=O)c1ncn2c1CN(C)C(=O)c1cc(Cl)ccc1-2,9.6
3,C#Cc1ccc2c(c1)C(=O)N1CC[C@H]1c1c(-c3nc(CC)no3)ncn1-2,17
4,C#Cc1ccc2c(c1)C(=O)N1CCC[C@H]1c1c(-c3nc(C)no3)ncn1-2,24
5,CN1Cc2c(C(=O)OCC3CC3)ncn2-c2ccc(Cl)cc2C1=O,1.7
6,CN1Cc2c(C(=O)OC(C)(C)C)ncn2-c2ccc(C#CC[Si](C)(C)C)cc2C1=O,12
7,CN1Cc2c(C(=O)OC(C)(C)C)ncn2-c2ccc(N3CCCC3)cc2C1=O,0.63
8,C=Cc1ccc2c(c1)C(=O)N(C)Cc1c(C(=O)OCC)ncn1-2,20.8
9,CN1Cc2c(C(=O)OC(C)(C)C)ncn2-c2ccc(Cl)cc2C1=O,26.6
10,CCOC(=O)c1ncn2c1CN(C)C(=O)c1cc(C#C[Si](C)(C)C)ccc1-2,24.2
11,CN1Cc2c(C(=O)OC(C)(C)C)ncn2-c2ccc([N+](=O)[O-])cc2C1=O,3.7
12,C#Cc1ccc2c(c1)C(=O)N1CCC[C@H]1c1c(-c3nc(CC)no3)ncn1-2,36
13,CN1Cc2c(C(=O)OC(C)(C)C)ncn2-c2ccc(C#C[Si](C)(C)C)cc2C1=O,75.5
14,CN1Cc2c(C(=O)OC(C)(C)C)ncn2-c2ccc(O)cc2C1=O,10.7
15,CCOC(=O)c1ncn2c1[C@@H]1CCCN1C(=O)c1cc(C#C[Si](C)(C)C)ccc1-2,50
16,CCN(CC)Cc1ncn2c1CN(C)C(=O)c1cc(Cl)ccc1-2,3.2
17,CN1Cc2c(C(=O)OC(C)(C)C)ncn2-c2ccc(N=C=S)cc2C1=O,6.8
18,C#Cc1ccc2c(c1)C(=O)N1CC[C@H]1c1c(-c3nc(C(C)C)no3)ncn1-2,18
19,C#Cc1ccc2c(c1)C(=O)N(C)Cc1c(C(=O)OC(C)(C)C)ncn1-2,67.3

# Biological target: T1, GABA-A receptor; alpha-5/beta-3/gamma-2 (Homo sapiens, UniProt P18507+P28472+P31644)
# T1 sequence (P18507 whole entry): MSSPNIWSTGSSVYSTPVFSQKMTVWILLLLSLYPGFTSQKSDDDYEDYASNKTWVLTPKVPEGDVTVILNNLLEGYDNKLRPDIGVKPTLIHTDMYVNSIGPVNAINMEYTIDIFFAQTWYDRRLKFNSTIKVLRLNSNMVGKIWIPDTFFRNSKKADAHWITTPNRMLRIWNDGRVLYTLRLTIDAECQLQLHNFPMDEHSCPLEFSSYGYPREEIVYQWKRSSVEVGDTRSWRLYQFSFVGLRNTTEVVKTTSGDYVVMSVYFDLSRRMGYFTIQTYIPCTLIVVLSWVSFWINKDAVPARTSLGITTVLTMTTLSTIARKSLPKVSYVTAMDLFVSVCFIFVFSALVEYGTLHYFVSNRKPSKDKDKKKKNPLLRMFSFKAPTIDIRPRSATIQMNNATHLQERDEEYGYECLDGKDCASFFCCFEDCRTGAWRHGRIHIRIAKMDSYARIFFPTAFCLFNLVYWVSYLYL
# T1 sequence (P28472 whole entry): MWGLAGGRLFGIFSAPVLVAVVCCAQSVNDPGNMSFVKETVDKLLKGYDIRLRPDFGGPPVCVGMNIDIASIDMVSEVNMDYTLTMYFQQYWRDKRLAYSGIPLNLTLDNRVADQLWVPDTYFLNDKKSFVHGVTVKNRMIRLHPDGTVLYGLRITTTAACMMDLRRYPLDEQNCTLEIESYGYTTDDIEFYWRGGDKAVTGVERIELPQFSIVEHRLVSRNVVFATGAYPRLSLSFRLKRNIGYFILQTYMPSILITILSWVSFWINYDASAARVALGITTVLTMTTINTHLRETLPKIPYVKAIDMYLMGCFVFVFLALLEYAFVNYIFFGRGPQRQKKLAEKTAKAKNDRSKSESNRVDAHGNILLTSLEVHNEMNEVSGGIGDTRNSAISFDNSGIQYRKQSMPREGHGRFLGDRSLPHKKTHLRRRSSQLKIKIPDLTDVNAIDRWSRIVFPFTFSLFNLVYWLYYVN
# T1 sequence (P31644 whole entry): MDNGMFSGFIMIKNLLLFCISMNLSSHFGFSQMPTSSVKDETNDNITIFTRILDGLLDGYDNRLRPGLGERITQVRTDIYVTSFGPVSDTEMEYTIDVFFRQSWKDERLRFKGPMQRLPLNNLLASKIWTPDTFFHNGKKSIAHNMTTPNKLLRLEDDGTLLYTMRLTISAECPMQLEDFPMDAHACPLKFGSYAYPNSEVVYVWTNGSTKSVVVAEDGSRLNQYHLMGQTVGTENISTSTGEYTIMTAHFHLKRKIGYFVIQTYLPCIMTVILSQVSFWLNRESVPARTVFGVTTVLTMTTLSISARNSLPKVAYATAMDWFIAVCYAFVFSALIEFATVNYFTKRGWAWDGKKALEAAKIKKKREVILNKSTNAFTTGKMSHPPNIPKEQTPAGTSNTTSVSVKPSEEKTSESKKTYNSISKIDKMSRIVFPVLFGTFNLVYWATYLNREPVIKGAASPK
# Assay: Binding affinity for human recombinant gamma-aminobutyric-acid (GABA) A receptor alpha-5-beta-3-gamma-2
# Type: protein-complex assay
row,SMILES,Ki [nM]
1,CCOC(=O)c1ncn2c1CN(C)C(=O)c1cc(N=[N+]=[N-])ccc1-2 [Ro-154513],0.3
2,CCOc1cc2c(cn1)[nH]c1ccccc12,826

# Biological target: T2, GABA-A receptor; alpha-3/beta-3/gamma-2 (Homo sapiens, UniProt P18507+P28472+P34903)
# T2 sequence (P18507 whole entry): T1 sequence (P18507 whole entry)
# T2 sequence (P28472 whole entry): T1 sequence (P28472 whole entry)
# T2 sequence (P34903 whole entry): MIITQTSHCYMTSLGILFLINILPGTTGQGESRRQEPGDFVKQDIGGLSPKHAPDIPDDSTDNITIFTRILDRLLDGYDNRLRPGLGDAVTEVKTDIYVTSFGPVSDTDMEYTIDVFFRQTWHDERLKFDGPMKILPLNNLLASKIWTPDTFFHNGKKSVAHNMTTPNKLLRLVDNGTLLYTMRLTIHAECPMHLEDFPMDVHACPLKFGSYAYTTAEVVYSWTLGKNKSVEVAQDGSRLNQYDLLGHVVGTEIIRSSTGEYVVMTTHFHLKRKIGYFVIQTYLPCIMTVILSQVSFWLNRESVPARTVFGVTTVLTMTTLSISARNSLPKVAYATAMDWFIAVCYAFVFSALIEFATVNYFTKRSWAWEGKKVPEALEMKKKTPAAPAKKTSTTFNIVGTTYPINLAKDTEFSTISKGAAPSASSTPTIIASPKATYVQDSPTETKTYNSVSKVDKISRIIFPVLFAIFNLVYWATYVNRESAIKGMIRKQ
# Assay: Binding affinity for human recombinant gamma-aminobutyric-acid (GABA) A receptor alpha-3-beta-3-gamma-2
# Type: protein-complex assay
row,SMILES,Ki [nM]
1,CCOc1cc2c(cn1)[nH]c1ccccc12,28.2

# Source: ChEMBL document CHEMBL1132940, “Pharmacophore/receptor models for GABA(A)/BzR subtypes (alpha1beta3gamma2, alpha5beta3gamma2, and alpha6beta3gamma2) via a comprehensive ligand-mapping approach” (J Med Chem, 2000)
